Results reported in ChEMBL document CHEMBL1124408, “3-aminopyridazine derivatives with atypical antidepressant, serotonergic, and dopaminergic activities” (J Med Chem, 1989).

Legend:
Mus musculus [1] = assay: Serotonergic activity was determined by measuring the potentiation of 5-hydroxytryptophan in mice upon ip administration; type: functional
Method in brief: (§1)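 Drug was injected ip in distilled water/gum tragacanth to female CD1 mice (18-22 g) at multiple doses (7-20 mice/dose), 30 min before a threshold dose of L-5-HTP (200 mg/kg ip). Mice were held singly in small cages, and tremor was scored all-or-none over the 20 min after L-5-HTP.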

Mus musculus [2] = assay: Ability to modify turning behavior of mice after intraperitoneal administration; type: functional; conditions: ip, read-out: MED
Method in brief: (§2)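 Female CD1 mice (25-30 g) were lesioned by stereotaxic injection of 6-OHDA (10 μg in 1 μL saline with 1 mg/mL ascorbic acid) into the right striatum under pentobarbitone (60 mg/kg ip). Seven days later, drug in distilled water/gum tragacanth was given ip at multiple doses (7-20 mice/dose). Ipsilateral turns were counted for 2 min starting 30 min post-dose.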

Mus musculus [3] = assay: Antidepressant activity against reserpine induced ptosis in mice after intraperitoneal administration.; type: functional; conditions: ip
Method in brief: (§3)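 Female CD1 mice (18-22 g) received the drug in distilled water/gum tragacanth ip at multiple doses (7-20 mice/dose), given together with reserpine (2 mg/kg iv). One hour later, palpebral ptosis (half or more of the lid closed) was scored all-or-none. Screening dose was at most 50% of the seizure threshold dose.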

Mus musculus [4] = assay: Compound was tested for antidepressant activity against reserpine induced ptosis in mice after intraperitoneal administration.; value ranges from 14-18; type: functional; conditions: ip; method in brief: as §3
[5] = Acute toxicity in mice after intraperitoneal administration.; conditions: mouse, in vivo, ip, LD50
Mus musculus [6] = assay: Compound was tested for antidepressant activity against reserpine induced ptosis in mice after intraperitoneal administration; 50% activity at this maximal tested dose; type: functional; conditions: ip; method in brief: as §3
Mus musculus [7] = assay: Compound was tested for antidepressant activity against reserpine induced ptosis in mice after intraperitoneal administration.; value ranges from 11-16; type: functional; conditions: ip; method in brief: as §3
Mus musculus [8] = assay: Serotonergic activity by measuring the potentiation of 5-hydroxy tryptophan in mice upon ip administration; value ranges from 1.9-11.7.; type: functional; method in brief: as §1
Mus musculus [9] = assay: Compound was tested for antidepressant activity against reserpine induced ptosis in mice after intraperitoneal administration.; value ranges from 1.9-10.7; type: functional; conditions: ip; method in brief: as §3
Mus musculus [10] = assay: Compound was tested for antidepressant activity against reserpine induced ptosis in mice after intraperitoneal administration.; value ranges from 5.9-7.3; type: functional; conditions: ip; method in brief: as §3
Mus musculus [11] = assay: Serotonergic activity by measuring the potentiation of 5-hydroxy tryptophan in mice upon ip administration; value ranges from 4.4-5.7; type: functional; method in brief: as §1
Mus musculus [12] = assay: Compound was tested for antidepressant activity against reserpine induced ptosis in mice after intraperitoneal administration.; value ranges from 5.9-6.7; type: functional; conditions: ip; method in brief: as §3
Mus musculus [13] = assay: Serotonergic activity by measuring the potentiation of 5-hydroxy tryptophan in mice upon ip administration; value ranges from 3.0-4.0; type: functional; method in brief: as §1
Mus musculus [14] = assay: Compound was tested for antidepressant activity against reserpine induced ptosis in mice after intraperitoneal administration.; value ranges from 9-12; type: functional; conditions: ip; method in brief: as §3
Mus musculus [15] = assay: Serotonergic activity by measuring the potentiation of 5-hydroxy tryptophan in mice upon ip administration; value ranges from 1.4-2.1; type: functional; method in brief: as §1
Mus musculus [16] = assay: Compound was tested for antidepressant activity against reserpine induced ptosis in mice after intraperitoneal administration.; value ranges from 27-31; type: functional; conditions: ip; method in brief: as §3
Mus musculus [17] = assay: Compound was tested for antidepressant activity against reserpine induced ptosis in mice after intraperitoneal administration.; value ranges from 5-9; type: functional; conditions: ip; method in brief: as §3
Mus musculus [18] = assay: Compound was tested for antidepressant activity against reserpine induced ptosis in mice after intraperitoneal administration.; value ranges from 16-20; type: functional; conditions: ip; method in brief: as §3
Mus musculus [19] = assay: Serotonergic activity by measuring the potentiation of 5-hydroxy tryptophan in mice upon ip administration; value ranges from 17-20; type: functional; method in brief: as §1
Mus musculus [20] = assay: Compound was tested for antidepressant activity against reserpine induced ptosis in mice after intraperitoneal administration.; value ranges from 0.13-0.22; type: functional; conditions: ip; method in brief: as §3
Mus musculus [21] = assay: Ability to modify turning behavior of mice after intraperitoneal administration.; type: functional; conditions: ip, read-out: MED; method in brief: as §2

Row | SMILES | ED50 (Mus musculus [1]) [mg/kg] | minimal effective dose (Mus musculus [2]) [mg/kg] | ED50 (Mus musculus [3]) [mg/kg] | LD50 [5] [mg/kg] | also measured
1 | NC(=O)c1cc(-c2ccccc2)nnc1NCCN1CCOCC1 | > 60 | 2 | > 40 | – | –
2 | Cc1cc(-c2ccccc2)nnc1NCCN | > 30 | 0.5 | – | 300 | ED50 (Mus musculus [4]): 16 mg/kg
3 | Cc1cccc(-c2cc(C)c(NCCN3CCOCC3)nn2)c1 | > 10 | > 2 | – | 23 | ED50 (Mus musculus [6]): 10 mg/kg
4 | Cc1cc(-c2ccccc2)nnc1NCC(C)N1CCOCC1 (stereo not drawn) | > 15 | 2 | – | 54 | ED50 (Mus musculus [7]): 13 mg/kg
5 | Cc1ccccc1-c1cc(C)c(NCCN2CCOCC2)nn1 | > 1 | > 1 | > 1 | 5 | –
6 | c1ccc(-c2cc(Cc3ccc4ccccc4c3)c(NCCN3CCOCC3)nn2)cc1 | > 100 | 2 | > 50 | 275 | –
7 | Cc1ccc(-c2cc(C)c(NCCN3CCOCC3)nn2)cc1 | > 15 | 0.5 | > 15 | 51 | –
8 | c1ccc(-c2cc(-c3ccccc3)c(NCCN3CCOCC3)nn2)cc1 | > 25 | > 2 | > 50 | 150 | –
9 | Cc1cc(-c2ccc(F)cc2)nnc1NCCN1CCOCC1 | – | 2 | – | 45 | ED50 (Mus musculus [8]): 4.7 mg/kg; ED50 (Mus musculus [9]): 4.5 mg/kg
10 | COc1ccccc1-c1cc(C)c(NCCN2CCOCC2)nn1 | > 10 | 0.5 | > 10 | 40 | –
11 | CCOC(=O)c1cc(-c2ccccc2)nnc1NCCN1CCOCC1 | – | 0.5 | > 50 | 180 | –
12 | Cc1cc(-c2cccc3ccccc23)nnc1NCCN1CCOCC1 | > 2.5 | 0.01 | > 2.5 | 7 | –
13 | Cc1cc(-c2ccccc2Cl)nnc1NCCN1CCOCC1 | – | 1 | > 5 | 7 | –
14 | N#Cc1cc(-c2ccccc2)nnc1NCCN1CCOCC1 [BAZINAPRINE] | – | 0.1 | – | – | ED50 (Mus musculus [10]): 6.6 mg/kg; ED50 (Mus musculus [11]): 5 mg/kg
15 | c1ccc(-c2ccc(NCCN3CCOCC3)nn2)cc1 | – | 0.5 | – | 250 | ED50 (Mus musculus [12]): 6 mg/kg; ED50 (Mus musculus [13]): 3.7 mg/kg
16 | Br.Br.Cc1cc(-c2ccc(O)cc2)nnc1NCCN1CCOCC1 [MOXIRAPRINE DIBROMIDE] | > 100 | 0.1 | > 40 | > 300 | –
17 | Cc1cc(-c2ccccc2)nnc1NCCCCN | > 30 | 0.1 | > 50 | 300 | –
18 | Cc1cc(-c2ccc(N)cc2)nnc1NCCN1CCOCC1 | – | > 2 | > 5 | 15 | –
19 | Cc1cc(-c2ccccc2)nnc1NCCN1CCCC1 | – | – | > 30 | 70 | –
20 | Cc1cc(-c2ccsc2)nnc1NCCN1CCOCC1 | – | > 10 | – | 72 | ED50 (Mus musculus [14]): 10 mg/kg; ED50 (Mus musculus [15]): 1.7 mg/kg
21 | Cc1cc(-c2ccccc2)nnc1NCCN(C)C | > 30 | 10 | – | 118 | ED50 (Mus musculus [16]): 29 mg/kg
22 | COc1cccc(-c2cc(C)c(NCCN3CCOCC3)nn2)c1 | > 5 | 0.5 | – | 18 | ED50 (Mus musculus [17]): 6 mg/kg
23 | Br.Br.Cc1cc(-c2ccccc2O)nnc1NCCN1CCOCC1 | – | 0.1 | – | > 200 | ED50 (Mus musculus [18]): 16 mg/kg; ED50 (Mus musculus [19]): 17 mg/kg
24 | CN1Cc2c(N)cccc2C(c2ccccc2)C1 (stereo not drawn) [NOMIFENSINE] | > 30 | – | – | – | ED50 (Mus musculus [20]): 0.17 mg/kg; minimal effective dose (Mus musculus [21]): 5 mg/kg
